According to ChEMBL document CHEMBL3407470, “Synthesis, biological evaluation and 3D-QSAR studies of novel 5-phenyl-1H-pyrazol cinnamamide derivatives as novel antitubulin agents” (Eur J Med Chem, 2015):

Legend:
A549 = assay: Antiproliferative activity against human A549 cells after 48 hrs by MTT assay; assay type: functional, cell-based; conditions: A549, 48 h
Procedure, shortened: (§1)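 Cells grown to log phase in RPMI 1640 with 10% FBS, seeded at 2×10^4 cells/mL and allowed 24 h at 37 °C, 5% CO₂ before treatment. Compounds at pre-set concentrations, colchicine and CA-4 as references, exposed 48 h. MTT added (2.5 mg/mL in PBS) for 4 h, then SDS/isobutyl alcohol/HCl extraction overnight; OD at 570 nm. Triplicate wells per concentration; values averaged from at least three separate runs.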

[1] = Antiproliferative activity against mouse B16F10 cells after 48 hrs by MTT assay; assay type: functional, cell-based; conditions: B16-F10, 48 h; procedure, shortened: as §1
Tubulin = Tubulin (Bos taurus, UniProt Q6B856+Q862L2+Q862F3); assay: Inhibition of bovine brain tubulin polymerization incubated for 20 mins by spectrophotometry
MCF7 [2] = assay: Antiproliferative activity against human MCF7 cells after 48 hrs by MTT assay; assay type: functional, cell-based; conditions: MCF7, 48 h; procedure, shortened: as §1
MCF7 [3] = assay: Induction of cell cycle arrest in human MCF7 cells assessed as accumulation at S phase at 2 ug/ml after 24 hrs by flow cytometry (reference value: 14.58%); assay type: functional
Procedure, shortened: (§2)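 MCF-7 cells exposed 24 h to the compound at 1 and 2 μg/mL. Phase distribution (G0/G1, S, G2/M) was measured by flow cytometry and reported as percentage of cells in each phase.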

MCF7 [4] = assay: Induction of cell cycle arrest in human MCF7 cells assessed as accumulation at G2/M phase after 24 hrs by flow cytometry; assay type: functional, cell-based; procedure, shortened: as §2
MCF7 [5] = assay: Induction of cell cycle arrest in human MCF7 cells assessed as accumulation at G0/G1 phase at 1 ug/ml after 24 hrs by flow cytometry (reference value: 59.75%); assay type: functional; procedure, shortened: as §2
MCF7 [6] = assay: Induction of cell cycle arrest in human MCF7 cells assessed as accumulation at G2/M phase at 1 ug/ml after 24 hrs by flow cytometry (reference value: 25.67%); assay type: functional; procedure, shortened: as §2
MCF7 [7] = assay: Induction of cell cycle arrest in human MCF7 cells assessed as accumulation at G0/G1 phase at 2 ug/ml after 24 hrs by flow cytometry (reference value: 59.75%); assay type: functional; procedure, shortened: as §2
MCF7 [8] = assay: Induction of cell cycle arrest in human MCF7 cells assessed as accumulation at S phase at 1 ug/ml after 24 hrs by flow cytometry (reference value: 14.58%); assay type: functional; procedure, shortened: as §2
MCF7 [9] = assay: Induction of cell cycle arrest in human MCF7 cells assessed as accumulation at G2/M phase at 2 ug/ml after 24 hrs by flow cytometry (reference value: 25.67%); assay type: functional; procedure, shortened: as §2
MCF7 [10] = assay: Induction of cell cycle arrest in human MCF7 cells assessed as accumulation at G2/M phase after 24 hrs by flow cytometry (reference value: 25.67%); assay type: functional; procedure, shortened: as §2
MCF7 [11] = assay: Induction of cell cycle arrest in human MCF7 cells assessed as accumulation at G0/G1 phase after 24 hrs by flow cytometry (reference value: 59.75%); assay type: functional; procedure, shortened: as §2
MCF7 [12] = assay: Induction of cell cycle arrest in human MCF7 cells assessed as accumulation at S phase after 24 hrs by flow cytometry (reference value: 14.58%); assay type: functional; procedure, shortened: as §2

Row | IC50 (A549) | IC50 (Tubulin) | pIC50 (Tubulin) | IC50 (MCF7 [2]) | SMILES | IC50 [1] | further results
1 | 1590 nM | 2550 nM | 5.593 | 1370 nM | Cc1ccc(-c2cc(NC(=O)/C=C/c3ccc(Br)cc3)n[nH]2)cc1 | 1570 nM | 
2 | 1490 nM | 2150 nM | 5.668 | 1190 nM | Cc1ccc(-c2cc(NC(=O)/C=C/c3ccc(Cl)cc3)n[nH]2)cc1 | 1520 nM | 
3 | 620 nM | 1020 nM | 5.991 | 350 nM | O=C(/C=C/c1ccc(C(F)(F)F)cc1)Nc1cc(-c2ccc(Br)cc2)[nH]n1 | 570 nM | Activity (MCF7 [3]): 16.28%; Activity (MCF7 [4]): Dose-dependent effect; Activity (MCF7 [5]): 35.99%; Activity (MCF7 [6]): 45.55%; Activity (MCF7 [7]): 6.77%; Activity (MCF7 [8]): 18.46%; Activity (MCF7 [9]): 76.95%
4 | 1060 nM | 1640 nM | 5.785 | 720 nM | COc1ccc(/C=C\C(=O)Nc2cc(-c3ccccc3)[nH]n2)cc1 | 950 nM | 
5 | 1360 nM | 2140 nM | 5.67 | 920 nM | O=C(/C=C/c1ccc(Br)cc1)Nc1cc(-c2ccc(Br)cc2)[nH]n1 | 1280 nM | 
6 | 820 nM | 1350 nM | 5.87 | 590 nM | COc1ccc(/C=C/C(=O)Nc2cc(-c3ccc(Br)cc3)[nH]n2)cc1 | 770 nM | 
7 | 1190 nM | 1760 nM | 5.754 | 860 nM | COc1ccc(/C=C/C(=O)Nc2cc(-c3ccc(C)cc3)[nH]n2)cc1 | 1370 nM | 
8 | 1620 nM | 2760 nM | 5.56 | 1170 nM | Cc1ccc(/C=C/C(=O)Nc2cc(-c3ccc(Br)cc3)[nH]n2)cc1 | 1480 nM | 
9 | 880 nM | 1340 nM | 5.873 | 540 nM | O=C(/C=C\c1ccc(C(F)(F)F)cc1)Nc1cc(-c2ccccc2)[nH]n1 | 640 nM | 
10 | 1130 nM | 1620 nM | 5.79 | 840 nM | Cc1ccc(-c2cc(NC(=O)/C=C/c3ccc([N+](=O)[O-])cc3)n[nH]2)cc1 | 1320 nM | 
11 | 1220 nM | 1850 nM | 5.733 | 840 nM | O=C(/C=C/c1ccc(F)cc1)Nc1cc(-c2ccccc2)[nH]n1 | 1250 nM | 
12 | 1670 nM | 3120 nM | 5.506 | 1630 nM | Cc1ccc(-c2cc(NC(=O)/C=C/c3ccccc3)n[nH]2)cc1 | 1680 nM | 
13 | 1390 nM | 2060 nM | 5.686 | 970 nM | O=C(/C=C/c1ccc(Cl)cc1)Nc1cc(-c2ccccc2)[nH]n1 | 1270 nM | 
14 | 970 nM | 1560 nM | 5.807 | 630 nM | O=C(/C=C/c1ccc([N+](=O)[O-])cc1)Nc1cc(-c2ccccc2)[nH]n1 | 720 nM | 
15 | 1020 nM | 1530 nM | 5.815 | 720 nM | Cc1ccc(-c2cc(NC(=O)/C=C/c3ccc(C(F)(F)F)cc3)n[nH]2)cc1 | 1210 nM | 
16 | 1210 nM | 1950 nM | 5.71 | 770 nM | O=C(/C=C/c1ccc(Cl)cc1)Nc1cc(-c2ccc(Br)cc2)[nH]n1 | 1080 nM | 
17 | 1460 nM | 2360 nM | 5.627 | 1240 nM | O=C(/C=C/c1ccc(Br)cc1)Nc1cc(-c2ccccc2)[nH]n1 | 1380 nM | 
18 | 1580 nM | 2840 nM | 5.547 | 1360 nM | O=C(/C=C/c1ccccc1)Nc1cc(-c2ccccc2)[nH]n1 | 1560 nM | 
19 | 930 nM | 1780 nM | 5.75 | 640 nM | O=C(/C=C\c1ccc(F)cc1)Nc1cc(-c2ccc(Br)cc2)[nH]n1 | 850 nM | 
20 | 1770 nM | 3020 nM | 5.52 | 1780 nM | Cc1ccc(/C=C/C(=O)Nc2cc(-c3ccccc3)[nH]n2)cc1 | 1680 nM | 
21 | 740 nM | 1240 nM | 5.907 | 560 nM | O=C(/C=C/c1ccc([N+](=O)[O-])cc1)Nc1cc(-c2ccc(Br)cc2)[nH]n1 | 630 nM | 
22 | 1440 nM | 2550 nM | 5.593 | 1120 nM | O=C(/C=C/c1ccccc1)Nc1cc(-c2ccc(Br)cc2)[nH]n1 | 1270 nM | 
23 | 1250 nM | 1920 nM | 5.717 | 950 nM | Cc1ccc(-c2cc(NC(=O)/C=C/c3ccc(F)cc3)n[nH]2)cc1 | 1430 nM | 
24 | 1880 nM | 3360 nM | 5.474 | 1720 nM | Cc1ccc(/C=C/C(=O)Nc2cc(-c3ccc(C)cc3)[nH]n2)cc1 | 1750 nM | 

Row | SMILES | IC50 (A549) | IC50 (Tubulin) | pIC50 (Tubulin) | IC50 (MCF7 [2]) | IC50 [1] | further results
25 | COc1ccc(/C=C\c2cc(OC)c(OC)c(OC)c2)cc1O [COMBRETASTATIN A4] | 460 nM |  |  | 210 nM | 420 nM | 
26 | COc1cc2c(c(OC)c1OC)-c1ccc(OC)c(=O)cc1[C@@H](NC(C)=O)CC2 [COLCHICINE] | 580 nM |  |  | 390 nM | 480 nM | Activity (MCF7 [10]): 80.62%; Activity (MCF7 [11]): 6.94%; Activity (MCF7 [12]): 12.44%
